Source: ChEMBL document CHEMBL3877264, “Quinolidene-rhodanine conjugates: Facile synthesis and biological evaluation” (Eur J Med Chem, 2017)
Values after ≈ are worked out from the molar mass of the structure shown.

Assays:
Assay type in all cases: functional
Escherichia coli [1] = assay: Growth inhibition of Escherichia coli NCIM 2688 at 3 ug/ml measured after 8 hrs relative to control; conditions: NCIM 2688, 8 h, read-out: GI
Method in brief: (§1)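 Bacteria grown in LB at 37 °C and 180 rpm to OD 1. Compounds added to wells, then 0.1% inoculum of 1 OD culture (620 nm). Growth read as OD at 620 nm after 8 h for gram-negative and after 12 h for gram-positive strains.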

[2] = system: Mycobacterium tuberculosis; assay: Growth inhibition of Mycobacterium bovis BCG ATCC 35743 at active stage measured after 8 days by nitrate reductase dye based two fold dilution method; conditions: BCG str. ATCC 35743, 192 h
Method in brief: (§2)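 M. bovis BCG was grown in Dubos medium and assayed in Mycobacterium pheli minimal medium (pH 6.6), with compounds from DMSO stocks. Incubation lasted 8 days for active and 12 days for dormant cultures. Viability was read by nitrate reductase at 540 nm against cell-free blanks, with vehicle set as 100% growth. Primary screen was at 30, 10 and 3 µg/ml, in triplicate, mean ± SD. MIC was taken from dose-response curves.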

[3] = Antifungal activity against Fusarium oxysporum NCIM 1332 by standard agar method
Method in brief: (§3)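 MICs determined by standard agar method; DMSO as solvent control.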

Staphylococcus aureus [4] = assay: Growth inhibition of Staphylococcus aureus NCIM 2010 at 30 ug/ml measured after 12 hrs relative to control; conditions: NCIM 2010, 12 h, read-out: GI; method in brief: as §1
Bacillus subtilis [5] = assay: Growth inhibition of Bacillus subtilis NCIM 2079 at 10 ug/ml measured after 12 hrs relative to control; conditions: NCIM 2079, 12 h, read-out: GI; method in brief: as §1
[6] = system: Mycobacterium tuberculosis; assay: Growth inhibition of Mycobacterium bovis BCG ATCC 35743 at dormant stage at 30 ug/ml measured after 12 days by nitrate reductase dye based two fold dilution method relative to control; conditions: BCG str. ATCC 35743, 288 h, read-out: GI; method in brief: as §2
Staphylococcus aureus [7] = assay: Growth inhibition of Staphylococcus aureus NCIM 2010 at 3 ug/ml measured after 12 hrs relative to control; conditions: NCIM 2010, 12 h, read-out: GI; method in brief: as §1
Escherichia coli [8] = assay: Antibacterial activity against Escherichia coli NCIM 2688 measured after 8 hrs; conditions: NCIM 2688, 8 h; method in brief: as §1
Pseudomonas fluorescens [9] = assay: Antibacterial activity against Pseudomonas fluorescens NCIM 2036 measured after 8 hrs; conditions: NCIM 2036, 8 h; method in brief: as §1
Escherichia coli [10] = assay: Growth inhibition of Escherichia coli NCIM 2688 at 10 ug/ml measured after 8 hrs relative to control; conditions: NCIM 2688, 8 h, read-out: GI; method in brief: as §1
Candida albicans = assay: Antifungal activity against Candida albicans NCIM 3471 by standard agar method; method in brief: as §3
Escherichia coli [11] = assay: Growth inhibition of Escherichia coli NCIM 2688 at 30 ug/ml measured after 8 hrs relative to control; conditions: NCIM 2688, 8 h, read-out: GI; method in brief: as §1
Bacillus subtilis [12] = assay: Antibacterial activity against Bacillus subtilis NCIM 2079 measured after 12 hrs; conditions: NCIM 2079, 12 h; method in brief: as §1
Staphylococcus aureus [13] = assay: Antibacterial activity against of Staphylococcus aureus NCIM 2010 measured after 12 hrs; conditions: NCIM 2010, 12 h; method in brief: as §1
[14] = Antifungal activity against Cryptococcus neoformans NCIM 576 by standard agar method; method in brief: as §3
[15] = system: Mycobacterium tuberculosis; assay: Growth inhibition of Mycobacterium tuberculosis H37Ra ATCC 25177 at dormant stage measured after 12 days by XTT dye based two fold dilution method; conditions: H37Ra ATCC 25177, 288 h
Method in brief: (§4)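 MTB H37Ra was grown in Dubos medium, then exposed in Mycobacterium pheli minimal medium (pH 6.6) to compounds dissolved in DMSO. The assay ended on day 8 (active) or day 12 (dormant). Viable cells were measured by XTT reduction menadione assay at 470 nm, blank-corrected, relative to vehicle control. Triplicates were expressed as mean ± SD. MIC came from dose-response curves.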

Bacillus subtilis [16] = assay: Growth inhibition of Bacillus subtilis NCIM 2079 at 30 ug/ml measured after 12 hrs relative to control; conditions: NCIM 2079, 12 h, read-out: GI; method in brief: as §1
Aspergillus niger = assay: Antifungal activity against Aspergillus niger NCIM 1196 by standard agar method; method in brief: as §3
[17] = system: Mycobacterium tuberculosis; assay: Growth inhibition of Mycobacterium bovis BCG ATCC 35743 at dormant stage at 10 ug/ml measured after 12 days by nitrate reductase dye based two fold dilution method relative to control; conditions: BCG str. ATCC 35743, 288 h, read-out: GI; method in brief: as §2
Aspergillus flavus = assay: Antifungal activity against Aspergillus flavus NCIM 539 by standard agar method; method in brief: as §3
Pseudomonas fluorescens [18] = assay: Growth inhibition of Pseudomonas fluorescens NCIM 2036 at 30 ug/ml measured after 8 hrs relative to control; conditions: NCIM 2036, 8 h, read-out: GI; method in brief: as §1
Pseudomonas fluorescens [19] = assay: Growth inhibition of Pseudomonas fluorescens NCIM 2036 at 10 ug/ml measured after 8 hrs relative to control; conditions: NCIM 2036, 8 h, read-out: GI; method in brief: as §1
Bacillus subtilis [20] = assay: Growth inhibition of Bacillus subtilis NCIM 2079 at 3 ug/ml measured after 12 hrs relative to control; conditions: NCIM 2079, 12 h, read-out: GI; method in brief: as §1
[21] = system: Mycobacterium tuberculosis; assay: Growth inhibition of Mycobacterium tuberculosis H37Ra ATCC 25177 at active stage measured after 8 days by XTT dye based two fold dilution method; conditions: H37Ra ATCC 25177, 192 h; method in brief: as §4
[22] = system: Mycobacterium tuberculosis; assay: Growth inhibition of Mycobacterium bovis BCG ATCC 35743 at dormant stage measured after 12 days by nitrate reductase dye based two fold dilution method; conditions: BCG str. ATCC 35743, 288 h; method in brief: as §2
Staphylococcus aureus [23] = assay: Growth inhibition of Staphylococcus aureus NCIM 2010 at 10 ug/ml measured after 12 hrs relative to control; conditions: NCIM 2010, 12 h, read-out: GI; method in brief: as §1
[24] = system: Mycobacterium tuberculosis; assay: Growth inhibition of Mycobacterium bovis BCG ATCC 35743 at dormant stage at 3 ug/ml measured after 12 days by nitrate reductase dye based two fold dilution method relative to control; conditions: BCG str. ATCC 35743, 288 h, read-out: GI; method in brief: as §2
Pseudomonas fluorescens [25] = assay: Growth inhibition of Pseudomonas fluorescens NCIM 2036 at 3 ug/ml measured after 8 hrs relative to control; conditions: NCIM 2036, 8 h, read-out: GI; method in brief: as §1

Cc1ccc2cc(/C=C3\SC(=S)N(CC(=O)O)C3=O)c(Cl)nc2c1
inhibition of growth at 3 µg/mL (Escherichia coli [1]): 1.9%
IC50 [2]: > 30 µg/mL
IC90 [2]: > 30 µg/mL
MIC [3]: 125 µg/mL (≈ 330 µM)
inhibition of growth at 30 µg/mL (Staphylococcus aureus [4]): -16%
inhibition of growth at 10 µg/mL (Bacillus subtilis [5]): -1.27%
inhibition of growth at 30 µg/mL [6]: 11.4%
inhibition of growth at 3 µg/mL (Staphylococcus aureus [7]): -13.1%
MIC (Escherichia coli [8]): > 30 µg/mL
MIC (Pseudomonas fluorescens [9]): > 30 µg/mL
inhibition of growth at 10 µg/mL (Escherichia coli [10]): 2.04%
MIC (Candida albicans): 125 µg/mL (≈ 330 µM)
inhibition of growth at 30 µg/mL (Escherichia coli [11]): -12.5%
MIC (Bacillus subtilis [12]): > 30 µg/mL
MIC (Staphylococcus aureus [13]): > 30 µg/mL
MIC [14]: 150 µg/mL (≈ 396 µM)
IC50 [15]: > 30 µg/mL
IC90 [15]: > 30 µg/mL
inhibition of growth at 30 µg/mL (Bacillus subtilis [16]): 2.96%
MIC (Aspergillus niger): 75 µg/mL (≈ 198 µM)
inhibition of growth at 10 µg/mL [17]: 22.4%
MIC (Aspergillus flavus): 100 µg/mL (≈ 264 µM)
inhibition of growth at 30 µg/mL (Pseudomonas fluorescens [18]): -8.32%
inhibition of growth at 10 µg/mL (Pseudomonas fluorescens [19]): -10.7%
inhibition of growth at 3 µg/mL (Bacillus subtilis [20]): 2.07%
IC50 [21]: > 30 µg/mL
IC90 [21]: > 30 µg/mL
IC50 [22]: > 30 µg/mL
IC90 [22]: > 30 µg/mL
inhibition of growth at 10 µg/mL (Staphylococcus aureus [23]): -23.6%
inhibition of growth at 3 µg/mL [24]: 22.7%
inhibition of growth at 3 µg/mL (Pseudomonas fluorescens [25]): -11.5%

Cc1ccc2nc(Cl)c(/C=C3\SC(=S)NC3=O)cc2c1
inhibition of growth at 3 µg/mL (Escherichia coli [1]): -7.51%
IC50 [2]: > 30 µg/mL
IC90 [2]: > 30 µg/mL
MIC [3]: 100 µg/mL (≈ 312 µM)
inhibition of growth at 30 µg/mL (Staphylococcus aureus [4]): -44%
inhibition of growth at 10 µg/mL (Bacillus subtilis [5]): -3.58%
inhibition of growth at 30 µg/mL [6]: -24.3%
inhibition of growth at 3 µg/mL (Staphylococcus aureus [7]): -49.2%
MIC (Escherichia coli [8]): > 30 µg/mL
MIC (Pseudomonas fluorescens [9]): > 30 µg/mL
inhibition of growth at 10 µg/mL (Escherichia coli [10]): -6.34%
MIC (Candida albicans): 175 µg/mL (≈ 545 µM)
inhibition of growth at 30 µg/mL (Escherichia coli [11]): -7.51%
MIC (Bacillus subtilis [12]): > 30 µg/mL
MIC (Staphylococcus aureus [13]): > 30 µg/mL
MIC [14]: 150 µg/mL (≈ 468 µM)
IC50 [15]: > 30 µg/mL
IC90 [15]: > 30 µg/mL
inhibition of growth at 30 µg/mL (Bacillus subtilis [16]): -16.6%
MIC (Aspergillus niger): 125 µg/mL (≈ 390 µM)
inhibition of growth at 10 µg/mL [17]: -18.4%
MIC (Aspergillus flavus): 125 µg/mL (≈ 390 µM)
inhibition of growth at 30 µg/mL (Pseudomonas fluorescens [18]): 18.4%
inhibition of growth at 10 µg/mL (Pseudomonas fluorescens [19]): 17.5%
inhibition of growth at 3 µg/mL (Bacillus subtilis [20]): -8.73%
IC50 [21]: > 30 µg/mL
IC90 [21]: > 30 µg/mL
IC50 [22]: > 30 µg/mL
IC90 [22]: > 30 µg/mL
inhibition of growth at 10 µg/mL (Staphylococcus aureus [23]): -30.8%
inhibition of growth at 3 µg/mL [24]: -19.3%
inhibition of growth at 3 µg/mL (Pseudomonas fluorescens [25]): 23.9%
